Rows were chosen to be rich in hits. Some 7.1% of all compounds tested hit in one or more screens of this group.
HUVEC inhibit – human endothelial cell proliferation inhibition; HUVEC proliferation, CellTiter-Glo luminescence, 72 h; active compounds read low; viability, % at 10 µM (by protocol); 86,000 compounds, 1.1% hits;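 active = viability at or below 30%; inactive = viability above 30%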;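 also: 100% = median luminescence of DMSO-only cell control wells on each plate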
Cav32 inh – blocks human Cav3.2 T-type calcium channel. O95180. Cav3.2-expressing cells, Fluo-4 calcium fluorescence FDSS; active compounds read low. B-score at 10 µM. 100,000 compounds, 4% hits. AID 449739;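 active = single-dose well whose peak fluorescence ratio is a statistical outlier from its plate by either plate-standardised score or position-corrected B-score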
Lung fibro prol – blocks proliferation of human lung fibroblasts; 85,000 compounds, 1.1% hits; AID 719; LL 47 human lung fibroblast viability, ATP luminescence; active compounds read low; viability, % at 10 µM;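 active = viability at or below 50% in the single dose screen; inactive = viability above 50%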;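 also: compound exposure lasted 72 h before the ATP readout; 100% = median luminescence of untreated cell-only wells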
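Material: Human LL 47 lung fibroblast cells | Input: 1,150 cells/well | Buffer or medium: IMEM plus 15% FBS | Compound dosing: 0.1% DMSO in all compound wells | Times: Overnight cell rest, 72 h compound treatment at 37 °C | Signal: CellTiter-Glo luminescence measuring cellular ATP | Measure: % viability versus median cells-only luminescence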
HCT116 bCat-KO – beta-catenin-lacking colon tumor cell growth suppression; HCT116 beta-catenin knockout viability, CellTiter-Glo, 60 h; active compounds read low; viability, % at 10 µM; 140,000 compounds, 1.5% hits;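 active = viability at or under a set limit, the compound median less 4 SD, cut at about 6% in these data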;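 also: 0% = Hyamine 1622 control at 20 µM and 100% = untreated cell control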
HCT116 PTEN-null – suppresses growth of cells with PTEN deletion | HCT116 PTEN-null viability, CellTiter-Glo, 60 h; active compounds read low | viability, % at 10 µM | 140,000 compounds, 1.2% hits | AID 827;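 active = viability at or below a set limit, 4 SD under the median of all tested compounds, cut at about 3.7% in these data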;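 also: PTEN knockout HCT116 line with beta catenin targeted HCT116 as companion control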
H69AR growth 86K – blocks growth of human H69AR lung tumor cells; 85,000 compounds, 6% hits; H69AR lung tumor viability, ATP luminescence, 72 h; active compounds read low; viability, % at 10 µM;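 active = viability at or below 40%; inactive = viability above 40%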;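 also: multidrug resistant small cell line overexpressing MRP-1 efflux transporter; 100% = mean luminescence of untreated control wells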
Numbers without * were called inactive; x = no result given.

SMILES | HUVEC inhibit | Cav32 inh | Lung fibro prol | HCT116 bCat-KO | HCT116 PTEN-null | H69AR growth 86K
O=C(CSc1nnc(-c2cc3ccccc3cc2O)n1Cc1ccco1)c1ccc(F)cc1 | 60 | -4* | 87 | 66 | 48 | 76
CN(C)S(=O)(=O)c1cccc(N=C2NN=C(c3ccccc3)CS2)c1 | x | x | x | 5.2* | 3.8* | x
O=c1c2c(-c3ccccc3)csc2ncn1/N=C/c1c2ccccc2cc2ccccc12 | x | -1.8 | x | 73 | 71 | x
Cn1c(=O)c2c(nc(N3CCCCC3)n2C)n(C)c1=O | x | 0.61 | x | 94 | 96 | x
Cc1ccc(N(CC(O)Cn2c3ccccc3c3ccccc32)S(C)(=O)=O)c(C)c1 (centres undefined) | 61 | 0.39 | 90 | 66 | 53 | 17*
C#Cc1ccc([C@H]2C=C(C(=O)N3CCN(Cc4ccc5c(c4)OCO5)CC3)O[C@@H](OCC)[C@@H]2CCCO)cc1 | x | -1.1 | x | x | x | x
CCNC(=S)NNC(=O)c1cc(-c2ccc(OC)cc2)nc2ccccc12 | x | x | x | 55 | 61 | x
CCOc1cccc(C(=O)Nc2cccc(-c3nnc(-c4ccc(C)cc4)o3)c2)c1 | 17* | -0.53 | 37* | 1.7* | 3.1* | x
COc1ccc(CNC(=O)c2c(C)oc3c2C(=O)c2ccccc2C3=O)cc1 | x | 1.6 | x | 1.3* | 1.3* | x
Cc1ccc(-c2noc(CCC(=O)NC3CCCc4ccccc43)n2)cc1 (centres undefined) | 88 | -3.6 | 105 | 80 | 87 | 20*
Cc1ccc(-c2cc3nc4c(c(=O)n3[nH]2)CCCC4)cc1 | 93 | 0.029 | 99 | x | x | 80
COc1ccc(NC(=O)C2CCN(Cc3cnn(-c4ccccc4)c3-n3cccc3)CC2)cc1OC | 82 | -1.5 | 104 | 49 | 54 | 104
CCSc1ccccc1C(=O)N1CCCC1 | 88 | 0.62 | 101 | 110 | 105 | 98
COc1ccccc1C(=O)Nc1cc2ccccc2oc1=O | 80 | -0.015 | 100 | 49 | 38 | 32*
CCCOC(=O)c1ccc(NS(=O)(=O)c2cccs2)cc1 | 105 | -5* | 103 | 90 | 96 | 91
CCc1ccc(NC(=O)CSc2nnc(Cn3c(=O)sc4ccccc43)n2C)cc1 | 77 | 0.18 | 103 | 92 | 89 | 77
Cc1oc2c(cc(NS(=O)(=O)c3cccs3)c3ccccc32)c1C(=O)OC(C)C | 76 | x | 91 | 78 | 80 | 73
CCN1CCN(c2cc(C)c3cc(NC(=O)c4ccc(Br)o4)ccc3n2)CC1 | 4.5* | -0.67 | 43* | 8 | 9 | 41
Brc1ccc(N=C(c2ccccc2)c2ccncc2)cc1 | x | x | x | 104 | 95 | x
COc1cccc(NC(=O)Cc2cn(C)c3ccccc23)c1 | 88 | -4.5* | 94 | 80 | 108 | 88
Cn1c(=O)c(N=O)c(N)n(Cc2ccccc2)c1=S | x | 0.65 | x | x | x | x
CS(=O)(=O)N(Cc1ccco1)CC(O)Cn1c2ccccc2c2ccccc21 (centres undefined) | x | -3.7 | x | 66 | 66 | x
COc1ccc(NC(=O)C(=O)N/N=C/c2cc(C)n(-c3cccc(Cl)c3Cl)c2C)c(OC)c1 | x | -3.3 | x | 91 | 85 | x
COc1ccc(N2CCN(C(=O)CSc3nnc(-c4cccnc4)n3-c3ccc(F)cc3)CC2)cc1 | 90 | 1.4 | 93 | 70 | 82 | 82
CSc1nc(Cl)cc(N(CCO)CCO)n1 | x | -0.25 | x | 96 | 94 | x
SMILES | HUVEC inhibit | Cav32 inh | Lung fibro prol | HCT116 bCat-KO | HCT116 PTEN-null | H69AR growth 86K
Cc1ccc(N=Nc2c(N)[nH]n3c(=O)cc(-c4ccccc4)nc23)cc1 | x | -7.5* | x | 7 | 13 | x
CCCn1c(=S)[nH]c2cc(OC)c(OC)cc2c1=O | 90 | -0.99 | 93 | 82 | 91 | 35*
CCOc1ccc(NC(=O)CCN2CCN(c3ccccc3F)CC2)cc1 | 71 | -1.1 | 93 | 43 | 44 | 24*
CCCc1ccc(OCc2nc(-c3ccc(NC(=O)c4ccco4)cc3)no2)cc1 | 51 | 0.14 | 51 | 11 | 10 | 9.2*
[C-]#[N+][C@H](O[C@@H]1O[C@H](CO)[C@@H](O)[C@H](O)[C@H]1O)c1ccccc1 | x | -5.7* | x | x | x | x
CCN1C(=O)C(CC(=O)Nc2ccc(Br)cc2)N(CCCc2ccccc2)C1=S (centres undefined) | x | -4.5* | x | 33 | 23 | x
CCCN(CCC)S(=O)(=O)c1ccc(C(=O)Nc2nnc(-c3cccc(OC)c3)o2)cc1 | 1.7* | x | 12* | 10 | 10 | 16*

Screening results (PubChem BioAssay)
